From ChEMBL document CHEMBL3046705, “Design and synthesis of benzoylphenylureas with fluorinated substituents on the aniline ring as insect growth regulators” (2011) come the findings set out here.

Common to all, as to type: functional
For assay [1], the system named is Mythimna separata. Kind of assay: Insecticidal activity against fourth-instar larval stage of Mythimna separata (Oriental armyworm) infested drug-pretreated corn leaves assessed as mortality at 10 mg/l at 25 +/-1 degC after 4 days.
The test system of assay [2] is Culex pipiens pallens. The assay is described as follows: Insecticidal activity against fourth-instar larval stage of Culex pipiens pallens (mosquito) assessed as mortality at 0.25 mg/l at 25 +/-1 degC after 8 days. The following applies: 192 h. A digest of the protocol:
(§1)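 Larvicidal test against mosquito larvae followed a previously reported procedure. Test solutions were made by dissolving each compound in acetone and adding distilled water to give the series of concentrations.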

The test system of assay [3] is Mythimna separata. Kind of assay: Insecticidal activity against fourth-instar larval stage of Mythimna separata (Oriental armyworm) infested drug-pretreated corn leaves assessed as mortality at 5 mg/l at 25 +/-1 degC after 4 days.
Assay [4] deals with Mythimna separata. Kind of assay: Insecticidal activity against fourth-instar larval stage of Mythimna separata (Oriental armyworm) infested drug-pretreated corn leaves assessed as mortality at 1 mg/l at 25 +/-1 degC after 4 days.
The test system of assay [5] is Mythimna separata. The assay is described as follows: Insecticidal activity against fourth-instar larval stage of Mythimna separata (Oriental armyworm) infested drug-pretreated corn leaves assessed as mortality at 2.5 mg/l at 25 +/-1 degC after 4 days.
For assay [6], the system named is Culex pipiens pallens. Kind of assay: Insecticidal activity against fourth-instar larval stage of Culex pipiens pallens (mosquito) assessed as mortality at 0.05 mg/l at 25 +/-1 degC after 8 days. The note with it: 192 h. The method in brief: as §1
The subject of assay [7] is Culex pipiens pallens. The assay is described as follows: Insecticidal activity against fourth-instar larval stage of Culex pipiens pallens (mosquito) assessed as mortality at 0.1 mg/l at 25 +/-1 degC after 8 days. The note with it: 192 h. A digest of the protocol:
as §1

Assay [8] concerns Culex pipiens pallens. The assay is described as follows: Insecticidal activity against fourth-instar larval stage of Culex pipiens pallens (mosquito) assessed as mortality at 0.025 mg/l at 25 +/-1 degC after 8 days. The note with it: 192 h. The method in brief:
as §1

Assay [9] relates to Culex pipiens pallens. The assay is described as follows: Insecticidal activity against fourth-instar larval stage of Culex pipiens pallens (mosquito) assessed as mortality at 0.0025 mg/l at 25 +/-1 degC after 8 days. The following applies: 192 h. The method in brief: as §1
Assay [10] deals with Culex pipiens pallens. Kind of assay: Insecticidal activity against fourth-instar larval stage of Culex pipiens pallens (mosquito) assessed as mortality at 0.005 mg/l at 25 +/-1 degC after 8 days. The note with it: 192 h. A digest of the protocol: as §1
Assay [11] relates to Mythimna separata. Kind of assay: Insecticidal activity against fourth-instar larval stage of Mythimna separata (Oriental armyworm) infested drug-pretreated corn leaves assessed as mortality at 25 mg/l at 25 +/-1 degC after 4 days.
Assay [12] deals with Mythimna separata. The assay is described as follows: Insecticidal activity against fourth-instar larval stage of Mythimna separata (Oriental armyworm) infested drug-pretreated corn leaves assessed as mortality at 50 mg/l at 25 +/-1 degC after 4 days.
The subject of assay [13] is Culex pipiens pallens. The assay is described as follows: Insecticidal activity against fourth-instar larval stage of Culex pipiens pallens (mosquito) assessed as mortality at 0.01 mg/l at 25 +/-1 degC after 8 days. The following applies: 192 h. A digest of the protocol: as §1
Assay [14] concerns Culex pipiens pallens. Kind of assay: Insecticidal activity against fourth-instar larval stage of Culex pipiens pallens (mosquito) assessed as mortality at 2 mg/l at 25 +/-1 degC after 8 days. The following applies: 192 h. The method in brief:
as §1

Assay [15] concerns Mythimna separata. Kind of assay: Insecticidal activity against fourth-instar larval stage of Mythimna separata (Oriental armyworm) infested drug-pretreated corn leaves assessed as mortality at 100 mg/l at 25 +/-1 degC after 4 days.
Assay [16] has as its system Mythimna separata. Kind of assay: Insecticidal activity against fourth-instar larval stage of Mythimna separata (Oriental armyworm) infested drug-pretreated corn leaves assessed as mortality at 200 mg/l at 25 +/-1 degC after 4 days.

For orientation: mortality means the percentage killed. `O=C(NC(=O)c1c(F)cccc1F)Nc1cc(Cl)c(OC(F)(F)C(F)F)c(Cl)c1` [HEXAFLUMURON]: in assay [1], the mortality at 10 µg/mL turned out to be 80%. The mortality at 0.25 µg/mL in assay [2] amounted to 100%.
Take `O=C(NC(=O)c1c(F)cccc1F)Nc1ccc(OC(C(F)(F)F)C(F)(F)F)cc1`: the mortality at 5 µg/mL in [3] came to 90%. For the same compound, the mortality at 1 µg/mL in assay [4] is 0%. Besides, the mortality at 2.5 µg/mL in assay [5] turned out to be 80%. For the same compound, the mortality at 0.05 µg/mL in [6] turned out to be 80%. Further, the mortality at 0.1 µg/mL in [7] came to 100%. In addition, the mortality at 0.025 µg/mL in assay [8] was 70%.
With `O=C(NC(=O)c1c(F)cccc1F)Nc1ccc(Oc2cc(Cl)c(OC(F)(F)C(F)F)c(Cl)c2)cc1`, the mortality at 1 µg/mL in assay [4] turned out to be 0%. Also, in assay [5], the mortality at 2.5 µg/mL turned out to be 100%. Moreover, the mortality at 0.0025 µg/mL in [9] is 50%. In assay [10], the mortality at 0.005 µg/mL amounted to 100%.
For the compound `O=C(NC(=O)c1c(F)cccc1F)Nc1ccc(Oc2cc(Cl)c(OC(F)(F)C(F)F)c(Cl)c2)c(Cl)c1`, the mortality at 10 µg/mL in assay [1] turned out to be 60%. Further, the mortality at 25 µg/mL in assay [11] was found to be 90%. For the same compound, in assay [12], the mortality at 50 µg/mL worked out at 100%. Moreover, the mortality at 0.01 µg/mL in assay [13] is 80%. In assay [8], the mortality at 0.025 µg/mL is 100%. For the same compound, the mortality at 0.005 µg/mL in [10] came out at 30%.
With `O=C(NC(=O)c1c(F)cccc1F)Nc1ccc(COc2cc(Cl)c(OC(F)(F)C(F)F)c(Cl)c2)cc1`, the mortality at 5 µg/mL in [3] is 10%. Besides, the mortality at 10 µg/mL in assay [1] was 40%. Also, the mortality at 25 µg/mL in [11] was determined as 100%. Moreover, the mortality at 2 µg/mL in [14] came to 0%.
For `O=C(NC(=O)c1c(F)cccc1F)Nc1ccc(OCC=C(Cl)Cl)cc1`, the mortality at 50 µg/mL in [12] amounted to 60%. In assay [6], the mortality at 0.05 µg/mL is 70%. For the same compound, in [7], the mortality at 0.1 µg/mL turned out to be 100%. The mortality at 0.025 µg/mL in assay [8] was 60%. In addition, in assay [15], the mortality at 100 µg/mL turned out to be 80%. For the same compound, the mortality at 200 µg/mL in [16] stood at 90%.
With `O=C(NC(=O)c1c(F)cccc1F)Nc1ccc(COC(C(F)(F)F)C(F)(F)F)cc1`, the mortality at 50 µg/mL in [12] amounted to 0%. The mortality at 0.25 µg/mL in assay [2] was found to be 100%. The mortality at 0.05 µg/mL in assay [6] amounted to 30%. Besides, the mortality at 0.1 µg/mL in assay [7] amounted to 80%. Further, the mortality at 100 µg/mL in assay [15] worked out at 10%. Further, in assay [16], the mortality at 200 µg/mL turned out to be 40%.
Regarding `O=C(NC(=O)c1c(F)cccc1F)Nc1ccc(C(F)(C(F)(F)F)C(F)(F)F)cc1`, the mortality at 5 µg/mL in assay [3] was 100%. Also, the mortality at 1 µg/mL in assay [4] is 0%. In addition, the mortality at 2.5 µg/mL in assay [5] stood at 90%. Further, the mortality at 0.01 µg/mL in assay [13] is 100%. For the same compound, the mortality at 0.0025 µg/mL in [9] was 80%. Moreover, the mortality at 0.005 µg/mL in assay [10] is 90%.
